From article PMC4780734 (International Journal of Nanomedicine, 2016)
Entries after “also recorded” stand apart in the source; their conditions may differ.

What was measured:
[1] = Particle size distribution by dynamic light scattering; format: physicochemical; conditions: hydrodynamic size
[2] = Critical aggregation concentration by fluorescence pyrene method; format: physicochemical; conditions: in saline
[3] = Lower critical solution temperature; format: physicochemical
[4] = Solubility of the isolated solid; format: physicochemical; conditions: light yellow solid
[5] = test system: non-small-cell lung carcinoma A549 cells; assay: Biodistribution of Cy5.5-labeled PP by ex vivo imaging in tumor-bearing mice; set-up: species or system BALB/C nude mice; conditions: Cy5.5-labeled PP 60 mg/kg IV
Summary of the method: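 BALB/C nude mice (5 weeks, 15–20 g) were acclimatised for 4 days. A549 cells (1×10^7 in serum-free RPMI 1640) were injected s.c. into the right flank. After 2 weeks, with tumours at 250–300 mm3, mice received the Cy5.5-labelled conjugate (60 mg/kg in saline) IV via the tail vein. Mice were killed at 12, 24, 48 and 72 h, with blood taken by cardiac puncture. Tumour, muscle, liver, kidney, spleen, lung and blood were imaged by CCD camera through a 680–720 nm Cy5.5 emission filter.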

[6] = Clearance study of Cy5.5-labeled PP from major organs by ex vivo imaging; format: in vivo, BALB/C nude mice; conditions: Cy5.5-labeled PP 300 mg/kg IV, mice without tumor, postinjection
Summary of the method: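 Tumour-free BALB/C nude mice (n=30; 5 weeks, 15–20 g; acclimatised 4 days) received the Cy5.5-labelled conjugate at 300 mg/kg IV via the tail vein. Mice were killed at short intervals during week 1, then weekly. Dissected organs were imaged by CCD camera through a 680–720 nm Cy5.5 filter until each organ's intensity fell below that of a blank organ.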

[7] = Bioimaging of Pt in mouse kidney by laser ablation ICP-MS; format: in vivo; conditions: listed as PP
Summary of the method: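 Mouse kidneys were dissected at 2, 12 and 24 h after IV injection, following the biodistribution procedure. Reference drug was dosed to match on (dach)Pt content. Kidneys were cryostat-sectioned at 100 μm and dried at room temperature. Pt was mapped by femtosecond laser ablation ICP-MS.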

[8] = Pharmacokinetic study after single IV injection; format: in vivo, male Sprague–Dawley rats
male ICR mice = assay: Acute toxicity study; format: in vivo
In vitro release of = format: physicochemical; conditions: for accumulated amount of released (dach)Pt(II): pH 7.4, 37°C
Summary of the method: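 Conjugate solution (2 mg/mL) was dialysed in cellulose tubing (MWCO 2,000 Da) against phosphate buffer at pH 5.4 or 7.4, at 37°C with stirring at 100 rpm under sink conditions. Dialysate was sampled at set times over 10 days. Released Pt was measured by ICP-MS and expressed as cumulative % of total loaded (dach)Pt.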

[9] = test system: gastric tumor cell line (MKN-28); assay: Nude mouse xenograft trial; format: in vivo, BALB/C nude mice
Summary of the method: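 MKN-28 xenografts were grown in BALB/C nude mice (5 weeks, 15–20 g). Test and reference drugs were dosed to equal (dach)Pt content, at 8 mg (dach)Pt/kg, and reference drug was also given at 16 mg (dach)Pt/kg. Tumour growth and body weight were monitored.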

Compound: [NP(MPEG550)(AE)(AA)Pt(dach)]n [Polyplatin]
- mean diameter [1]: 55.1 nm
- critical aggregation concentration (CAC) [2]: 18.5 mg/L
- critical aggregation concentration (CAC) ([2]; unit as printed in b33): 18.5 mg/L
- Lower critical solution temperature (LCST) ([3]; 5% solution): higher than 100 °C
- Lower critical solution temperature (LCST) ([3]; given with the synthesis): > 100 °C
- solubility [4]: soluble in water and polar organic solvents
- plasma concentration course (fluorescence) ([5]; 12 to 72 hours postinjection): decrease slowly
- tumor accumulation / tumor selectivity ([5]; A549 tumor-bearing mice, EPR effect, listed as PP): high tumor selectivity
- time of maximum concentration in tumor ([5]; A549 tumor-bearing mice, postinjection): 48 h
- tumor-to-tissue ratio, maximum value ([5]; at 48 hours postinjection): 12
- time to clearance from all the major organs including the liver [6]: about 4 weeks
- excretion of platinum from kidney ([7]; 12 and 24 hours postinjection): more rapidly excreted than monomeric OX
- platinum distribution/accumulation in kidney ([7]; 2 hours postinjection, same dose based on (dach)Pt content): accumulates much less in kidney; also recorded: much less and relatively homogeneous distribution; also recorded: accumulated much less in the kidney
- clearance time relative to OX ([8]; PP (6.3 mL/h) compared with OX (116.36 mL/h)): about 18 times
- half-life of the β phase relative to OX ([8]; PP compared with OX, rats): more than twice longer
- t1/2 β ([8]; single IV 1 mg (dach)Pt/kg, male rats, listed as PP): 13.3 h
- body weight change depending on the dose (male ICR mice; 5, 50, 300 and 2,000 mg/kg IV, 14 days): no considerable difference in body weight change
- LD50 (male ICR mice; IV in saline, ICR mice, 14 days observation): more than 2000 mg/kg
- accumulated amount of platinum released (In vitro release of; pH 5.4, 37°C, 10 days): 98%
- accumulated amount of released (dach)Pt(II) (In vitro release of; 24 hours): 18%
- accumulated amount of released (dach)Pt(II) (In vitro release of; 10 days): 72%
- antitumor activity ([9]; 8 mg (dach)Pt/kg IV on days 1, 5, 9, MKN-28 xenograft): comparable to OX
- death of test mice ([9]; 16 mg (dach)Pt/kg IV, MKN-28 xenograft): without any death
- antitumor efficacy compared with OX, overall ([9]; MKN-28 xenograft, listed as PP): remarkably higher antitumor activity
- systemic toxicity compared with OX ([9]; MKN-28 xenograft, listed as PP): lower systemic toxicity; also recorded: low systemic toxicity
- antitumor activity ([9]; double dose of 16 mg (dach)Pt/kg IV on days 1, 5, 9, MKN-28 xenograft, listed as PP): much better activity
- body weight changes ([9]; low and high doses, during the drug injection period (days 1, 5, and 9)): nearly no body weight changes

Compound: O=C1[O][Pt]2([NH][C@@H]3CCCC[C@H]3[NH]2)[O]C1=O [Oxaliplatin, oxaliplatin, reference compound]
- AUC ([8]; single IV 1 mg (dach)Pt/kg, male rats, listed as OX): 2,320.4 ng h/mL
